Data: PubChem BioAssay
Active and inactive are the calls of the source.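 The calls were made as follows, unless noted: active = viability loss from added drug above about 55%, and viability with drug at most 40%, in both replicates (limit read from the data, passing the limit was not always enough); inconclusive = both conditions met in only one replicate; inactive = neither replicate meets both conditions.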

Key:
[1] = reduced viability of SK-BR-3 breast cancer cells – cell-based, 24 h, human, pilot screen (AID 572;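 active = viability at or below 10% of carrier control in both of two separate runs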;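 also: compound exposure lasted between 18 and 24 h rather than exactly 24 h; 100% = carrier-treated control wells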); settings: SK-BR-3 viability, CellTiter-Glo luminescence, at 10 µM, stronger effect = lower value
[2] = HUVEC growth inhibition – cell-based, human, primary screen (AID 575;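 active = viability at or below 30% in both replicate assays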;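 also: 100% = median of untreated cell wells with 0.1% DMSO on each plate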); settings: HUVEC proliferation, CellTiter-Glo luminescence, 72 h; at 10 µM; stronger effect = lower value
Method in brief: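 Material: primary human umbilical vein endothelial cells / Schedule: 72 h exposure, 37 °C, 5% CO2, 30 min RT equilibration / Signal: ATP-based CellTiter-Glo luminescent read / Read-out basis: percent of median DMSO-control luminescence / Control set: 32 DMSO-only cell-control wells (high), 32 MePR drug-control wells (low) per plate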

[3] = H69AR cell proliferation blockers – human, duplicate replicates, primary screen (AID 580;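 active = viability at or under a set limit in both replicates, limit being median viability minus 3 SD, cut at about 48% in these data, passing the limit was not always enough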;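 also: 100% = mean luminescence of untreated wells and 0% = no signal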); settings: H69AR lung tumor cells viability, ATP luminescence, 72 h; at 10 µM; stronger effect = lower value
[4] = MRP1 drug-resistance reversers in H69AR cells – cell-based, doxorubicin co-treatment, pilot screen (AID 601); settings: CellTiter-Glo, 72 h, at 10 µM; for differential viability (reversal): stronger effect = higher value
[5] = yeast transport mutant growth inhibition pilot in 384-well plates, post-Golgi transport modulator project (AID 636; in the data active = inhibition above about 31%); settings: absorbance 615 nm, about 18 h, stronger effect = higher value
[6] = growth suppression of yeast trafficking mutant, preliminary HTS, modulators of trafficking downstream of Golgi apparatus project, 1536-format plate, OD 615 nm (AID 637; in the data active = inhibition above about 30%); settings: yeast transport mutant growth, absorbance 615 nm, 18 h; stronger effect = higher value
[7] = H69AR cells + 2 uM doxorubicin, measured here: viability with 2 uM doxorubicin, stronger effect = lower value
[8] = H69AR cells, compound alone cytotoxicity

SMILES | viability [1] | viability [2] | viability [3] | differential viability (reversal) ([4]; H69AR cells + 2 uM doxorubicin) | viability [4, 7] | viability [4, 8] | inhibition [5] | inhibition [6]
Cc1cccc(C(=O)N(C)c2nnc(-c3ccncc3)s2)c1 | 98% (inactive) | 92.5% (inactive) | 85.8% (inactive) | -3.53% (inactive) | 89.4% | 85.8% | -0.41% (inactive) | 24.7% (inactive)
COCCCN1C(=O)C(=O)/C(=C(/O)c2ccc(OC)cc2)C1c1ccc(O)c(OC)c1 (configuration not stated) | 104% (inactive) | 109% (inactive) | 103% (inactive) | 6.55% (inactive) | 96.9% | 103% | -2.53% (inactive) | -1.45% (inactive)
O=C(Nc1ccc(F)cc1)NC1CCN(Cc2nnnn2Cc2ccco2)CC1 | 92% (inactive) | 70.5% (inactive) | 88.2% (inactive) | -0.315% (inactive) | 88.5% | 88.2% | -5.21% (inactive) | -7.9% (inactive)
COc1cc(C(=O)N(C)c2nnc(-c3cccnc3)s2)cc(OC)c1OC | 123% (inactive) | 89.6% (inactive) | 82.7% (inactive) | -8.95% (inactive) | 91.6% | 82.7% | -2.05% (inactive) | 17.4% (inactive)
O=C(NCC(=O)N(Cc1cccs1)C(C(=O)NC1CCCC1)c1ccncc1)c1ccco1 (configuration not stated) | 102% (inactive) | 109% (inactive) | 85.7% (inactive) | 2.2% (inactive) | 83.5% | 85.7% | -0.54% (inactive) | 16.4% (inactive)
COCCCn1nnnc1SCC(=O)Nc1nc(C)c(C)s1 | 109% (inactive) | 89.2% (inactive) | 88.1% (inactive) | 2.5% (inactive) | 85.6% | 88.1% | -2.88% (inactive) | 1.13% (inactive)
O=C(Nc1nnc(C2CCCC2)s1)C1CCN(S(=O)(=O)c2ccc(Cl)cc2)CC1 | 92% (inactive) | 94.4% (inactive) | 72.3% (inactive) | 3.83% (inactive) | 68.5% | 72.3% | -5.87% (inactive) | -5.64% (inactive)
Cn1c(CN2CCCCC2)nc2cc(NC(=O)c3ccccc3)ccc21 | 54% (inactive) | 102% (inactive) | 88.5% (inactive) | -5.74% (inactive) | 94.2% | 88.5% | -7.53% (inactive) | -3.09% (inactive)
COC(=O)C1=C(N)Oc2cc(C)n(Cc3ccncc3)c(=O)c2C1c1cccnc1 (configuration not stated) | 113% (inactive) | 86% (inactive) | 88.4% (inactive) | 3.73% (inactive) | 84.6% | 88.4% | -7.4% (inactive) | 0.97% (inactive)
Cc1ccc2c(c1)NC(=O)C(CC(=O)NCCCN1CCN(c3cc(Cl)ccc3C)CC1)O2 (configuration not stated) | 75.5% (inactive) | 1.67% (active) | 22.9% (active) | -17.8% (inactive) | 40.7% | 22.9% | 3.07% (inactive) | 0.98% (inactive)
CCCCC[C@H](O)/C=C/C1=C(CCCCCCC(=O)O)C(=O)CC1 | 109% (inactive) | 75.2% (inactive) | 92.5% (inactive) | -9.49% (inactive) | 102% | 92.5% | -0.26% (inactive) | -1.17% (inactive)
CCOC(=O)Cc1csc(/C(=N/O)C(N)=O)n1 | 94% (inactive) | 94.7% (inactive) | 92.6% (inactive) | -4.43% (inactive) | 97.1% | 92.6% | -1.82% (inactive) | -5.41% (inactive)
O=C1CCCN1Cc1ncnn1-c1ccccc1 | 89% (inactive) | 108% (inactive) | 112% (inactive) | 14.7% (inactive) | 97.1% | 112% | 0.27% (inactive) | -6.55% (inactive)
CCN(CC)CCNC(=O)c1ccc(NC(C)=O)cc1 | 136% (inactive) | 96.6% (inactive) | 94.8% (inactive) | -6.82% (inactive) | 102% | 94.8% | -1.69% (inactive) | 3.5% (inactive)
